The results in this text go back to ChEMBL document CHEMBL1144899, “Influence of phenyl ring disubstitution on bisbenzimidazole and terbenzimidazole cytotoxicity: synthesis and biological evaluation as radioprotectors” (2003).

The nature of assay [1]: Percent cell kill against BMG-1 (Human brain malignant glioma cell line with a DNA index of 0.96; wild type TP 53) at 1 hour incubation at 100 (uM).
The species named for another assay is Homo sapiens. The experiment in a line: In Vitro Cytotoxicity against BMG-1 (Human glioma cell line with a DNA index of 0.96; wild type TP 53) using MTT assay at 100 uM at 72 hours; No effect on the proliferation kinetics of BMG-1 cells. It is filed as functional, cell-based. A general note: Tetrazolium assays rely on reduction of a dye to a coloured formazan, in cell work by metabolically active cells.

The nature of assay [2]: In Vitro Cytotoxicity against BMG-1 (Human glioma cell line with a DNA index of 0.96; wild type TP 53) using Irradiation procedures followed by Macrocolony assay at 5Gy and 10 (uM) at 24 hr. Format: functional. To be noted: in the assay text read “growth kinetics” for “Macrocolony assay”.
The test system of assay [3] is Nucleic Acid. The experiment in a line: DNA binding property using 100(uM) of calf thymus DNA (CTDNA) and at 100(uM) was determined. Format: nucleic-acid assay. To be noted: Bos taurus.
The subject of assay [4] is Nucleic Acid. The experiment in a line: DNA binding property using 100(uM) of calf thymus DNA (CTDNA) and at 10(uM) was determined. Format: nucleic-acid assay. To be noted: Bos taurus. The method, boiled down: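 Calf thymus DNA (100 μM) with ligand at drug/DNA ratio r = 0.1 (10 μM drug) in 2 mM sodium cacodylate buffer, equilibrated 25 min. Thermal melting by absorbance at 260 nm, heated 25 to 100 °C at 0.5 °C/min; Tm taken as the midpoint of normalized curves, ΔTm relative to DNA alone. UV absorption (200–500 nm) and fluorescence emission spectra also recorded.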

A short description of assay [5]: In Vitro Cytotoxicity against BMG-1 (Human brain malignant glioma cell line with a DNA index of 0.96; wild type TP 53) using Macrocolony assay at 10 uM […]. It is filed as functional. The method, boiled down:
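BMG-1 glioma cells in DMEM with 5% fetal calf serum at 37 °C, exponential phase, 24 h after plating. Drug (0.1, 1, 10 or 100 μM) given for 1 h, then washed off. 200–1200 cells plated and grown 8–10 days at 37 °C in 5% CO2. Colonies fixed in methanol and stained with crystal violet; colonies over 50 cells counted and expressed as percent of control.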

A short description of assay [6]: (§1) In Vitro Cytotoxicity against BMG-1 (Human glioma cell line with a DNA index of 0.96; wild type TP 53) using Irradiation procedures followed by Macrocolony assay at 10 Gy and 10 (uM). It is filed as functional. In a few lines:
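Exponentially growing BMG-1 cells, 24 h after plating, given 10 μM ligand 1 h before irradiation. Co-60 gamma irradiation (2, 5 or 10 Gy) at room temperature in growth medium at 0.5–1.2 Gy/min. Cells then plated and colonies of more than 50 cells counted after 8–10 days. Survival expressed as percent of cells irradiated at the same dose without ligand.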

The nature of assay [7]: In Vitro Cytotoxicity against BMG-1 (Human glioma cell line with a DNA index of 0.96; wild type TP 53) using Macrocolony assay (clonogenicity) at 100 uM at 72 hours. Format: functional. To be noted: read-out: Survival.
Assay [8] is described as follows: In Vitro Cytotoxicity against BMG-1 (Human brain malignant glioma cell line with a DNA index of 0.96; wild type TP 53) using MTT assay at 10 uM at 72 hours. Format: functional. The method, boiled down:
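Then MTT at 0.5 mg/mL final for 2 h at 37 °C; formazan dissolved in DMSO; absorbance read at 570 nm against 630 nm reference; results as percent survival.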

A short description of assay [9]: In Vitro Cytotoxicity against BMG-1 (Human brain malignant glioma cell line with a DNA index of 0.96; wild type TP 53) using Macrocolony assay (clonogenicity) at 100 uM at 72 hours. Format: functional. To be noted: read-out: Survival.
Assay [10] in a line: In Vitro Cytotoxicity against BMG-1 (Human glioma cell line with a DNA index of 0.96; wild type TP 53) using Irradiation procedures followed by Macrocolony assay at 5Gy and 10 (uM). Format: functional. The method, boiled down:
(§2)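 Exponential BMG-1 (24 h after plating) given 10 μM drug 1 h before irradiation. Co-60 gamma rays at room temperature in growth medium, 0.5–1.2 Gy/min, at 2, 5 or 10 Gy. Cells plated for macrocolony assay, 8–10 days at 37 °C in 5% CO2; crystal violet-stained colonies >50 cells counted; survival as percent of irradiated control at each dose.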

Assay [11] in a line: Percent cell kill against BMG-1 (Human brain malignant glioma cell line with a DNA index of 0.96; wild type TP 53) at 1 hour incubation at 10 (uM).
Assay [12] can be described thus: In Vitro Cytotoxicity against BMG-1 (Human glioma cell line with a DNA index of 0.96; wild type TP 53) using Irradiation procedures followed by Macrocolony assay at 2 Gy and 10 (uM). It is filed as functional. In a few lines:
as §2

The nature of assay [13]: In Vitro Cytotoxicity against BMG-1 (Human brain malignant glioma cell line with a DNA index of 0.96; wild type TP 53) using MTT assay at 100 uM at 24 hours.
Assay [14] is described as follows: as §1. It is filed as functional. In a few lines:
as §2
The source holds these as a separate data set.

Several values for one entry are separate records, joined by “and”; a condition that tells them apart may be missing. Equal values may be shown once.

In general, ΔTm refers to the shift of the melting midpoint relative to a reference. In turn, `COc1ccc(-c2nc3cc(-c4nc5cc(N6CCN(C)CC6)ccc5[nH]4)ccc3[nH]2)cc1OC` showed a Cell kill % in assay [1] of 27%. Further, in the assay filed under Homo sapiens, the NA result was “No effect on the proliferation kinetics of BMG-1 cells”. The same compound registered a Protection in [2] of 84%. In the assay on Nucleic Acid [3], the Lambda-em worked out at 484 nm, the Lambda-ex amounted to 354 nm, the Tm is 76.4 °C and the ΔTm turned out to be 6.4 °C. For the same compound, in the assay with Nucleic Acid [4], the Lambda-em worked out at 500 nm and the Lambda-ex was 340 nm. The compound further returned a Protection in [5] of 82%. Also, the Protection in assay [6] was 100%. For the same compound, in [7], the viability at 100 µM turned out to be 73%.

Turning to `CCOc1ccc(-c2nc3cc(-c4nc5cc(N6CCN(C)CC6)ccc5[nH]4)ccc3[nH]2)cc1`, the Killed in assay [8] is reported as 35%. Further, the viability at 100 µM in assay [9] is 10%. For the same compound, the Survival in assay [10] turned out to be 15%; in assay [12], 10%; in assay [14] it was 15%. Besides, the figures for the Cell kill % in [1] and in assay [11] were 90% and 55%, respectively. The Lambda-em was 484 nm in the assay on Nucleic Acid [3] and 500 nm with Nucleic Acid [4]. The values for the Lambda-ex with Nucleic Acid [3] and in the assay with Nucleic Acid [4] were 354 nm and 340 nm, respectively. Moreover, the Tm in the assay on Nucleic Acid [3] turned out to be 76 °C. Besides, the shift in melting temperature (ΔTm) with Nucleic Acid [3] is 6 °C. In addition, the Lysis in [13] came to 77%.

Consider `COc1cc(-c2nc3cc(-c4nc5cc(-c6nc7cc(N8CCN(C)CC8)ccc7[nH]6)ccc5[nH]4)ccc3[nH]2)ccc1O`, for which, in [9], the viability at 100 µM was found to be 92%. For the same compound, the Survival in assay [10] is 37%; in assay [12] it was 24%; in assay [14], 100%. For the same compound, in the assay filed under Homo sapiens, the NA result was “No effect on the proliferation kinetics of BMG-1 cells”. Further, the Protection is 100% in assay [2] and 37% in [5]. Further, the Lambda-em with Nucleic Acid [3] is 418 nm and 441 nm; in the assay with Nucleic Acid [4] it was 500 nm. The Lambda-ex in the assay with Nucleic Acid [3] was 356 nm and 391 nm; with Nucleic Acid [4], 350 nm. Also, the Tm in the assay with Nucleic Acid [3] worked out at 78 °C. In addition, the ΔTm in the assay on Nucleic Acid [3] stood at 8 °C.
